Results as given in ChEMBL document CHEMBL1127487, “Cyclic enkephalin analogs with exceptional potency at peripheral delta opioid receptors” (J Med Chem, 1994).
Where a SMILES comes first, the peptide text is derived from it. Bridges are numbered along the chain shown (N, C = ends). [ ]: non-standard residue; d: D form. dPen = CC(C)(S)[C@@H](N)C(=O)O

Legend:
[1] = target: Delta-type opioid receptor (Mus musculus, UniProt P32300); assay: Inhibitory concentration against delta opioid receptor of electrically induced smooth muscle contraction of mouse vas deferens; type: functional
Sequence of Delta-type opioid receptor (Mus musculus, UniProt P32300) (P32300 whole entry): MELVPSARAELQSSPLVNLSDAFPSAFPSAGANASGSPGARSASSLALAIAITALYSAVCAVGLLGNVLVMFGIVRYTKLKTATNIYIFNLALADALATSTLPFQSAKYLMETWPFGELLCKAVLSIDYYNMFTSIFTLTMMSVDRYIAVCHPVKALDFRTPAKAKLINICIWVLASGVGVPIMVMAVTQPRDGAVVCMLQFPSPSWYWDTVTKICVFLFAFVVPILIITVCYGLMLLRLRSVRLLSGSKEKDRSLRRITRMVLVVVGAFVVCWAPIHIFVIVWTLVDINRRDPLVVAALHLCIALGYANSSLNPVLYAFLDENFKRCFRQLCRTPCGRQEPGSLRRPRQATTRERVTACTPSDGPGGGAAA

Mu-type opioid receptor [2] = target: Mu-type opioid receptor (Cavia porcellus, UniProt P97266); assay: Inhibitory concentration against electrically evoked contractions of guinea pig ileum longitudinal muscle-myenteric plexus; type: functional, tissue-based
Sequence of Mu-type opioid receptor (Cavia porcellus, UniProt P97266) (P97266 whole entry): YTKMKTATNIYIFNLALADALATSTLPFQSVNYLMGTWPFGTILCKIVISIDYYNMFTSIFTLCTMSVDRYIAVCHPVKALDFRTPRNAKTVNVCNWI
In short: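 Longitudinal muscle-myenteric plexus strips from male Hartley guinea pigs (250–500 g) in oxygenated Krebs bicarbonate at 37 °C, 1-g tension. Transmural stimulation at 0.1 Hz, 0.4-ms pulses, supramaximal voltage. Cumulative agonist doses with 3 min contact each. Inhibition is relative to contraction height over the preceding 1 min.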

[3] = Selectivity ratio (GPI/MVD) of the compound; type: functional
In short: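 IC50 ratio GPI/MVD. GPI: guinea pig ileum strips, 1-g tension, 0.4-ms pulses. MVD: male ICR mouse vas deferens (25–40 g), Mg-free Krebs, 0.5-g tension, 2.0-ms pulses. Both tissues at 37 °C, 0.1 Hz, cumulative doses with 3 min contact. Hill-equation fit, ≥4 tissues each.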

Mu-type opioid receptor [4] = target: Mu-type opioid receptor (Rattus norvegicus, UniProt P33535); assay: Binding affinity towards mu opioid receptor was determined in rat brain using [3H]CTOP as radioligand; type: tissue-based
Sequence of Mu-type opioid receptor (Rattus norvegicus, UniProt P33535) (P33535 whole entry): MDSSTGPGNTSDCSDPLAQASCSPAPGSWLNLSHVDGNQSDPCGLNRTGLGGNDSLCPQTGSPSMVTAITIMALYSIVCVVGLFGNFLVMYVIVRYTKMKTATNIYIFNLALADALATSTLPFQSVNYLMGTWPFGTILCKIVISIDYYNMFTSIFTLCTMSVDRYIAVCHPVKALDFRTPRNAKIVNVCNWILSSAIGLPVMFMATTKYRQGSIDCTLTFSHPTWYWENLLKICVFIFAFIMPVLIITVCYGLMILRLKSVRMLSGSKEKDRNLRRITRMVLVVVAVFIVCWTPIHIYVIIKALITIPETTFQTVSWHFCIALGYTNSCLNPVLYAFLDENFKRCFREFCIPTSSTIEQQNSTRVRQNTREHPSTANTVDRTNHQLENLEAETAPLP
In short: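 Rat brain membranes washed in 50 mM Tris-HCl pH 7.4, preincubated 30 min at 25 °C. Competition against 0.5 nM [3H]CTOP, 10 analog concentrations over an 800-fold range, in peptidase-inhibitor buffer with BSA. Incubation 3 h at 25 °C. Nonspecific binding defined by 10 μM naltrexone. Bound ligand filtered and counted; IC50 by nonlinear least-squares regression, at least three runs in duplicate.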

[5] = test system: Opioid receptors; mu & delta; assay: Selectivity ratio (mu/delta) of the compound; type: protein assay
[6] = target: Delta-type opioid receptor (Rattus norvegicus, UniProt P33533); assay: Binding affinity towards delta opioid receptor was determined in rat brain using [H]-[p-Cl-Phe4]-DPDPE as radioligand; type: tissue-based
Sequence of Delta-type opioid receptor (Rattus norvegicus, UniProt P33533) (P33533 whole entry): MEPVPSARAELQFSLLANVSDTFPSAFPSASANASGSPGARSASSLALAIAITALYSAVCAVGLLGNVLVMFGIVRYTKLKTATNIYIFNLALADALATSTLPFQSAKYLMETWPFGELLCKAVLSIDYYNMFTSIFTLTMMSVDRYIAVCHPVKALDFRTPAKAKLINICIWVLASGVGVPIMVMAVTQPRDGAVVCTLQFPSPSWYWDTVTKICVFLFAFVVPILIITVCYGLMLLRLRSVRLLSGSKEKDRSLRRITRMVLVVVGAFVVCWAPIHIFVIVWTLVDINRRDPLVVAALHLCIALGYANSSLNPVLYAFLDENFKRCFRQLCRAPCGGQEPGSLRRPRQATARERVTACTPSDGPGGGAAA
In short: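 Rat brain membranes washed in 50 mM Tris-HCl pH 7.4, preincubated 30 min at 25 °C to strip endogenous peptides. Buffer contains BSA, bestatin, bacitracin, captopril and toluenesulfonyl fluoride. Incubation 3 h at 25 °C. Nonspecific binding with 10 μM naltrexone. Filtration, scintillation counting, nonlinear least-squares fit, n ≥ 6.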

SMILES | IC50 [1] | IC50 (Mu-type opioid receptor [2]) | Selectivity [3] | IC50 (Mu-type opioid receptor [4]) | Selectivity [5] | IC50 [6]
CC1(C)SSC[C@@H](C(=O)N[C@@H](Cc2ccccc2)C(=O)O)NC(=O)[C@H](Cc2ccc(I)cc2)NC(=O)CNC(=O)[C@@H]1NC(=O)[C@@H](N)Cc1ccc(O)cc1 | 0.3 nM | 640 nM | 2100 | 1600 nM | 1300 | 1.2 nM
CC1(C)SSC[C@@H](C(=O)N[C@@H](Cc2ccccc2)C(=O)O)NC(=O)[C@H](Cc2ccc(Br)cc2)NC(=O)CNC(=O)[C@@H]1NC(=O)[C@@H](N)Cc1ccc(O)cc1 | 0.028 nM | 120 nM | 4300 | 530 nM | 530 | 1 nM
CC1(C)SSC[C@@H](C(=O)N[C@@H](Cc2ccccc2)C(=O)O)NC(=O)[C@H](Cc2ccccc2)NC(=O)CNC(=O)[C@@H]1NC(=O)[C@@H](N)Cc1ccc(O)cc1 (H-Y[dPen]GFCF-OH; disulfide 2-5) | 0.016 nM | 82.7 nM | 5100 | 280 nM | 200 | 1.4 nM
CC1(C)SSC[C@@H](C(=O)N[C@@H](Cc2ccccc2)C(=O)O)NC(=O)[C@H](Cc2ccc(Cl)cc2)NC(=O)CNC(=O)[C@@H]1NC(=O)[C@@H](N)Cc1ccc(O)cc1 | 0.076 nM | 36 nM | 470 | 83 nM | 160 | 0.51 nM
CC1(C)SSC[C@@H](C(=O)N[C@@H](Cc2ccccc2)C(=O)O)NC(=O)[C@H](Cc2ccc(F)cc2)NC(=O)CNC(=O)[C@@H]1NC(=O)[C@@H](N)Cc1ccc(O)cc1 | 0.028 nM | 32 nM | 1100 | 110 nM | 160 | 0.71 nM
CC(C)[C@H](NC(=O)[C@H](CC(=O)O)NC(=O)[C@H](Cc1ccccc1)NC(=O)[C@@H](C)NC(=O)[C@@H](N)Cc1ccc(O)cc1)C(=O)N[C@H](C(=O)NCC(N)=O)C(C)C [DELTORPHIN C] | – | > 1500 nM | – | – | – | –
